Bioassay records from PubChem.
RAM inhibit: inhibitors of the yeast RAM network; actives 1.8% (n = 190,000); S. cerevisiae dse1pr::URA3 reporter, 5-FOA growth OD615, 2 d; analog-sensitive cbk1-as2 kinase mutant strain; inhibition, % at 50 µM; AID 868;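 active = inhibition above a set limit, 3 SD over mean compound inhibition, cut at about 8.4% in these data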;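 also: inhibition rescues growth on 5-FOA so higher OD means more RAM inhibition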
Yeast life ext: extends the lifespan of yeast. inhibition of the nicotinamide effect, % at 10 µM. S. cerevisiae growth with nicotinamide, OD615; deaD strain in restrictive glucose medium. actives 0.68% (n = 130,000);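 active = inhibition above a set limit, placed 3 SD over the median of all compounds, cut at about 26% in these data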
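Assay system: engineered S. cerevisiae DeaD replicative-lifespan strain, galactose-grown log-phase cells; Buffer or medium: CSMM-D glucose medium, restrictive; Probe or stimulus: nicotinamide 1.5 mM; Compound: single dose 10 µM compound, 0.25% DMSO; Schedule: 4 h preincubation then 48 h treatment at 30 °C; Technique: OD615 measurement.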
BB579 growth dn: reduces growth of yeast BB579 in restrictive medium; S. cerevisiae BB579 growth, OD615, 48 h; actives 0.51% (n = 140,000); AID 804; inhibition, % at 10 µM;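 active = inhibition above a set limit, 3 SD over the mean compound inhibition, cut at about 44% in these data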
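controls = amphotericin B 10 µg/mL, positive | assay system = DeaD yeast strain BB579 | schedule = 48 h compound exposure at 30 °C after 4 h preincubation | detection = OD615 turbidity measurement | medium = restrictive CSMM-D medium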
Measles CPE: protection of cells from measles virus. AID 841. Measles virus-infected cells, CPE protection, absorbance. protection (pct of control), % at 4 µM. actives 1.5% (n = 140,000); in the data active = protection mostly above about 24%, no sharp cut-off; inactive = mostly below about 26%
RAM efflux-def: restores 5-FOA growth of efflux-deficient yeast. shares compounds with RAM inhibit. S. cerevisiae efflux-deficient reporter strain, 5-FOA growth OD615, 2 days. max inhibition, %. 1,200 tested, under 10 active. AID 1305; call rule not given here
Of the large screens only hits and unclear results are named; the others gave an inactive call (follow-up assays come after a bar, where shown). Hits are enriched below; roughly 3.6% of the tested compounds scored in any of these assays.

CCCC(=O)Oc1c(S(=O)(=O)c2ccc(C)cc2)c(C)nn1C(C)(C)C	RAM inhibit 11.8 (no result: Yeast life ext, BB579 growth dn, Measles CPE) | RAM efflux-def inactive
c1ccc(CSc2ncnc3c2cnn3Cc2ccccc2)cc1	none
COc1cccc(C(=O)C2CN(c3ccccc3)CC2c2ccc(Cl)cc2)c1 (configuration not stated)	RAM inhibit 15 | RAM efflux-def inactive
COc1ccccc1NC(=S)NCCSc1ccc(C)cc1	none
COc1ccc(CCNC(=O)/C(C#N)=C/c2cccc(OCc3ccccc3)c2)cc1OC	RAM inhibit 14 | RAM efflux-def inactive
O=C(Nc1ccc(F)cc1)C1CCCO1 (configuration not stated)	none (no result: Yeast life ext, BB579 growth dn, Measles CPE)
COc1ccc(-n2nnc3c(SCC(=O)OCc4ccccc4)ncnc32)cc1	RAM inhibit 13.6 | RAM efflux-def inactive
CCOc1ccc(NC(=O)CSc2nnc(-c3ccccc3Cl)n2Cc2ccco2)cc1	RAM inhibit 15.3 | RAM efflux-def inactive
COc1ccc(NC(=O)CSc2nnc(NC(C)=O)s2)c([N+](=O)[O-])c1	none (no result: Yeast life ext, BB579 growth dn, Measles CPE)
Cc1cc(C(=O)CCl)c(C)n1CCc1ccc(F)cc1	none (no result: Yeast life ext, BB579 growth dn, Measles CPE)
COc1ccc(-c2nnc(SC(C)C(=O)Nc3cccc(Cl)c3)o2)cc1 (configuration not stated)	RAM inhibit 14.6 | RAM efflux-def inactive
Cc1ccc(S(=O)(=O)N2CCC(C)CC2)cc1[N+](=O)[O-]	RAM inhibit 23 (no result: Yeast life ext, BB579 growth dn, Measles CPE) | RAM efflux-def inactive
CN(CCOC(=O)c1ccc2c(c1)OCO2)C(C)(C)C	none (no result: Yeast life ext, BB579 growth dn, Measles CPE)
CCOC(=O)c1cc(C)sc1NC(=O)C(c1ccccc1)c1ccccc1	RAM inhibit 16.1 | RAM efflux-def inactive
O=C(COc1ccccc1)NNC(=O)COc1ccc([N+](=O)[O-])cc1	none (no result: Yeast life ext, BB579 growth dn, Measles CPE)
O=C1CCCN1CCC1CCN(C2CC(=O)N(Cc3ccc(N4CCCC4=O)cc3)C2=O)CC1 (configuration not stated)	none
O=S(=O)(c1ccccc1F)N(Cc1ccco1)Cc1nnc(-c2ccccc2Br)o1	RAM inhibit 17.3 | RAM efflux-def inactive
CC(=O)NS(=O)(=O)c1ccc(NC(=O)C(Sc2ccccc2)c2ccccc2)cc1 (configuration not stated)	none
Cc1ccc2nc(Cl)c(CNCc3ccccc3)cc2c1	none (no result: Yeast life ext, BB579 growth dn, Measles CPE)
Cc1cc(C)cc(NC(=S)NCCSc2ccc(Cl)cc2)c1	RAM inhibit 13 | RAM efflux-def inactive
Cc1ccc(C)c(C(=O)COC(=O)CCCC(=O)Nc2cc(C(F)(F)F)ccc2Cl)c1	RAM inhibit 17.7 | RAM efflux-def inactive
COc1ccc2oc(-c3ccccc3)c(C(=O)N3CCOCC3)c2c1	none
Cc1ccc(NS(=O)(=O)c2ccc(OCC(=O)NCc3cccnc3)cc2)cc1	none
CCOC(=O)c1c(NC(=O)CSc2nnc(-c3ccccc3)o2)sc(C(C)=O)c1C	none
CCOC(=O)N1CCN(c2nc(-c3cccc(OC)c3)cc(C(F)(F)F)n2)CC1	RAM inhibit 12 | RAM efflux-def inactive
O=C(Nc1ccccc1F)c1cc2nc(C(F)F)cc(C(F)F)n2n1	none (no result: Yeast life ext)
Cc1ccc(C(=O)NCC(=O)OCC(=O)c2cc(C)n(Cc3ccco3)c2C)cc1	none
COc1ccc(C(=O)/C=C/c2ccc(N3CCCCC3)c([N+](=O)[O-])c2)c(OC)c1	RAM inhibit 17.4, Measles CPE 49.9 | RAM efflux-def inactive
O=C(CCCSc1nc2ccccc2[nH]1)Nc1nnc(-c2ccccc2)o1	RAM inhibit 14 | RAM efflux-def inactive
